Screening data (PubChem BioAssay)
Ecoli rRNA inh: inhibits bacterial ribosomal RNA function over humanized ribosomes. E. coli WT GFP vs humanized-ribosome RFP mutants, fluorescence, 24 h; stronger effect = lower value; DMSO median 0, no signal -100. hit rate 1.6% among 350,000. GFP signal change (wild-type ribosome), % (concentration not given with the values). AID 720706;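 active = significant combined selectivity score with lowered wild-type GFP, culture density cut under 30%, mutant RFP and density less affected; inactive = any of these conditions unmet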
RAD52 anneal inh: blocks human RAD52 DNA annealing | P43351 | hit rate 0.46% among 360,000 | inhibition, % at 18.7 µM | recombinant RAD52 DNA annealing, FRET fluorescence;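 active = every replicate showing at least 50% inhibition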
Target sequence (P43351 whole entry, looked up): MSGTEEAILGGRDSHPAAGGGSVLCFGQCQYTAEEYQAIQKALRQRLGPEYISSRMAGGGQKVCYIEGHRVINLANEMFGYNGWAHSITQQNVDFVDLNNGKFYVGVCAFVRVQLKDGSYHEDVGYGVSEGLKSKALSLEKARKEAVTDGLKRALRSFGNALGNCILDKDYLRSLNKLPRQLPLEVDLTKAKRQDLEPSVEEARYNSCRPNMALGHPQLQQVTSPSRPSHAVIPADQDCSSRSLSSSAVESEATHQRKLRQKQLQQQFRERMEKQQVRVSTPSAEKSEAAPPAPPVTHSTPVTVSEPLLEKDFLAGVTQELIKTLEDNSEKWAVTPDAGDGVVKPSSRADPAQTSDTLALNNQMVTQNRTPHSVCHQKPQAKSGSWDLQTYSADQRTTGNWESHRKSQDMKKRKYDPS
Xi reactivation: reactivates the inactive X chromosome in mouse fibroblasts. XiGFP mouse fibroblasts, % GFP-positive cells imaging, 3 d; cells co-treated with 5-aza-dC sensitizer; scaled so ellipticine positive control = 100%. hit rate 0.055% among 360,000. activation, % at 7.58 µM;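 active = mean normalized replicate activation at least 10% and every replicate at or above 10%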;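 also: 0% = median of on-plate neutral control wells and 100% = ellipticine 6 µM median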
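Schedule: 3 d treatment, 15 min room-temperature fixation; system: 68-5-11 XiGFP fibroblast line; buffer or medium: DMEM plus 5-aza-dC sensitizer; control set: ellipticine 6 µM positive control; compound: one concentration, pinned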
E-selectin induc: E-selectin induction on HUVECs; HUVEC E-selectin immunofluorescence imaging; normalized: neutral wells 0, TNF-alpha wells 100; P16581; hit rate 0.37% among 260,000; AID 686992; activation, % at 7.58 µM;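 active = mean E-selectin-positive cell signal at least 10% of the positive control, reached in at least 60% of replicates, without over 20% cell loss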
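System: HUVEC, human umbilical vein endothelial cells; quantity: 3,000 cells/well; buffer or medium: EGM-2 medium, gelatin-coated wells; dosing: single-point compound dose; detection: immunofluorescence imaging; evaluation: % PE-positive cells; benchmarks: TNF-alpha, DMSO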
PglD DTNB: inhibitors of Campylobacter jejuni PglD acetyltransferase; inhibition, % at 12.5 µM; purified PglD enzyme, DTNB colorimetric CoA detection; hit rate 0.098% among 360,000; AID 602405; in the data active = inhibition above about 16%, passing the limit was not always enough
RAD54 inh: blocks human RAD54 Holliday junction branch migration; inhibition, % at 10.4 µM; AID 602329; hit rate 0.14% among 360,000; Q92698; FAM/BHQ fluorescence;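 active = mean normalized replicate activity at least 40 and at least half of replicates scoring 40 or more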;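 also: 0% = median of neutral control wells and 100% = median of positive control wells; inhibitors cause a drop in the FAM fluorescence signal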
Starred values were filed as active, the others as inactive; x = not tested or not shown; ! = a repeat was not active. This is a sample that favours compounds with a hit; in the whole collection about 2% have one here.

SMILES | Ecoli rRNA inh | RAD52 anneal inh | Xi reactivation | E-selectin induc | PglD DTNB | RAD54 inh
C[C@H](CO)N1C[C@H](C)[C@@H](CN(C)C)OCCCC[C@H](C)Oc2ccc(NC(=O)CCC(F)(F)F)cc2C1=O | 1 | -18 | 0 | 0 | -2 | -3
CC(C)NC(=O)N(C)C[C@H]1Oc2cc(C3=CCCCC3)ccc2S(=O)(=O)N([C@@H](C)CO)C[C@@H]1C | -4 | 9 | 0 | 14 | 3 | -3
CN(C)c1ccc(C2C3CCCc4ccccc4C3=NN2C)cc1 (stereo unspecified) | -27* | -9 | 0 | x | x | x
C[C@H](CO)N1C[C@H](C)[C@@H](CN(C)S(=O)(=O)c2ccc(F)cc2)Oc2cc(Br)ccc2S1(=O)=O | -25*! | 14 | -1 | 1 | -1 | 0
[N-]=[N+]=NC[C@H](Cc1ccccc1)N1CC[C@@H](O)CCC1=O | 9 | -17 | 0 | 1 | -8 | -7
COc1ccc(/C=C/C(=O)Nc2ccc(-c3nnc4n3CCCCC4)cc2)c(OC)c1 | -20* | -17 | 0 | -3 | x | x
O=C1Nc2ccccc2C1Cc1ccccn1 (stereo unspecified) | 22 | -17 | 0 | 48* | x | x
COc1cc2c(cc1[N+](=O)[O-])-c1ccccc1C2 | x | -21 | 0 | x | -5 | -3
O=C(c1cc(-c2cccc(Br)c2)nc2ccccc12)N1CCCC1 | -26 | -14 | 0 | 1 | 0 | 4
COc1ccc(OCC(O)CNC(=O)c2ccc(OC)cc2)cc1 (stereo unspecified) | 6 | -4 | 0 | x | x | x
COc1ccc(CN(C)C[C@@H]2Oc3ccc(NC(=O)C4CC4)cc3C(=O)N([C@H](C)CO)C[C@H]2C)cc1 | 0 | 8 | 0 | 0 | 1 | 15
O=c1oc(-c2cc3ccccc3o2)nc2sc3c(c12)CCCC3 | -23* | -44 | x | x | 0 | -7
C[C@@H]1CN([C@@H](C)CO)S(=O)(=O)c2ccc(C#CCN(C)C)cc2O[C@@H]1CN(C)Cc1ccncc1 | -1 | 0 | 0 | 0 | -5 | -2
CC(C)(C)c1ccc(OCCCCCCN2CCNCC2)cc1 | -22 | 42 | 0 | x | -6 | 11
Cc1nonc1OCCN1CCN(c2ccc([N+](=O)[O-])cc2)CC1 | -23* | -11 | 0 | 0 | x | x
Cc1ccc(S(=O)(=O)N2CCCCC2)cc1NC(=O)C1CC(=O)N(Cc2ccccc2)C1 (stereo unspecified) | x | x | x | x | -2 | -6
C[C@@H]1CN([C@@H](C)CO)C(=O)c2cc(NS(=O)(=O)c3ccc(F)cc3)ccc2O[C@@H](C)CCCCO[C@H]1CN(C)Cc1ccc(C(F)(F)F)cc1 | -2 | -27 | 0 | 1 | 3 | -6
CCOC(=O)c1cnc2c(c(C3CC3)nn2C)c1N1CCOCC1 | -18 | -16 | 0 | 29* | 2 | -3
COc1ccc(-c2cc(C(=O)Nc3ccc(S(=O)(=O)Nc4onc(C)c4C)cc3)c3ccccc3n2)cc1 | -18* | -35 | 0 | x | 3 | -8
O=C(c1cccs1)N1CCN(c2nnc(-c3ccccc3)c3ccccc23)CC1 | -28* | -19 | 0 | x | x | x
C[C@@H]1CN([C@@H](C)CO)C(=O)c2cccc(NC(=O)C3CCOCC3)c2O[C@@H]1CN(C)Cc1ccncc1 | 0 | -2 | -1 | 228* | 1 | -1
CN(C)Cc1cn(CC[C@H]2CC[C@@H](NC(=O)Nc3ccccc3F)[C@H](CO)O2)nn1 | 4 | -8 | 0 | 0 | 0 | 1
CN(C)CC#Cc1ccc([C@@H]2[C@@H](CO)N3CCCCN(C(=O)CN(C)C)C[C@H]23)cc1 | 8 | 61* | 0 | 1 | 3 | -1
COc1ccc2nc(Nc3nc(C)c(C(C)=O)s3)sc2c1 | x | x | x | x | -6 | 1
CC(C)NC(=O)N(C)C[C@H]1Oc2ccc(NC(=O)CCC(F)(F)F)cc2CC(=O)N([C@H](C)CO)C[C@H]1C | 7 | -3 | 0 | 20 | -5 | -1
SMILES | Ecoli rRNA inh | RAD52 anneal inh | Xi reactivation | E-selectin induc | PglD DTNB | RAD54 inh
Cc1ccc(C(=O)Nc2c(-c3ccc(Cl)cc3)[nH][nH]c2=O)cc1 | -4 | 2 | 0 | 2 | -3 | 7
O=C(NNC(=O)c1cc(-c2ccccc2)nc2ccccc12)c1csc(N2CCOCC2)n1 | -37* | -13 | 0 | -3 | x | x
Cc1ccc(S(=O)(=O)N2[C@@H](c3cccc(Cl)c3)C(C(=O)O)=CC[C@H]2c2cccc(Cl)c2)cc1 | -39 | -10 | 0 | 0 | 4 | 15
O=C(Nc1ccccn1)c1ccc(Cl)c(S(=O)(=O)N2CCc3ccccc32)c1 | -28* | -17 | 0 | x | x | 2
O=c1[nH]c(=S)[nH]c2c1C(c1ccc(Br)cc1)c1c([nH]c(=S)[nH]c1=O)O2 | -1 | -1 | 0 | -2 | 15 | 56*
COc1ccc(OC)c(S(=O)(=O)NCc2cc(-c3ccccc3)no2)c1 | 3 | -6 | 0 | 0 | 4 | 7
CC1(C)Cc2ccccc2-c2nc(NCCCO)[nH]c(=O)c21 | -43* | 2 | 0 | 0 | 5 | 4
CC(Oc1ccc(S(=O)(=O)N2CCCC2)cc1[N+](=O)[O-])C(=O)N(C)c1ccccc1 (stereo unspecified) | 9 | -15 | 0 | x | 4 | 0
CC(C)NC(=O)N1CC2(C1)[C@H](c1ccccc1)[C@@H](CO)N2C(=O)C1CCCC1 | 1 | 3 | 0 | 0 | x | x
Cc1ccc(S(=O)(=O)N2CCN(Cc3ccccc3)CC2)cc1 | -1 | -12 | 0 | 0 | 3 | 9
Cc1ccc(-c2ccc(C3[C@@H]4CN(S(=O)(=O)c5ccccc5)C[C@H]3N4)cc2)cc1 (stereo partly specified) | 1 | 98*! | 0 | 0 | x | x
CC(=O)c1sc(NC(=O)c2ccccc2)nc1-c1ccccc1 | -20* | -12 | 0 | 2 | x | x
CO[C@H]1CN(C)C(=O)c2cc(NC(C)=O)ccc2OC[C@H](C)N(CC2CC2)C[C@@H]1C | 1 | -9 | 0 | 0 | 2 | -4
Cc1ccccc1S(=O)(=O)NCC[C@@H]1CC[C@@H](NC(=O)Nc2cccc(F)c2)[C@@H](CO)O1 | -4 | -5 | 0 | 0 | -1 | 6
O=C1C(=C(c2ccccc2)N2CCOCC2)Cc2ccccc21 | -22* | -7 | 1 | x | x | x
COc1ccc(/C(O)=C2/C(=O)C(=O)N(Cc3cccnc3)C2c2ccncc2)cc1F (stereo unspecified) | x | x | x | x | 0 | 6
Cc1ccc(C(=O)NCC(=O)Nc2ccncc2)cc1C | 9 | 3 | 1 | 204* | 0 | -9
COc1ccc(CNC(=O)Cn2ccc(N)nc2=O)cc1 | 5 | -4 | 0 | 39* | 4 | 3
CCOC(=O)C1=C(C)Nc2ccc(C)cc2S1 | x | x | x | x | 1 | -4
CCCN(CC(=O)Nc1ccc(Cl)cc1Cl)Cc1cc(=O)n2ccsc2n1 | -46* | -20 | 0 | 0 | -3 | 5
